Screens from PubChem.
Tb MetRS inh – T. brucei MetRS inhibitors, primary screen, biochemical, luminescence. purified T. brucei MetRS, ATP depletion, Kinase-Glo luminescence. hit rate 0.4% among 360,000. inhibition, % at 11.9 µM;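 active means inhibition above a per-plate cutoff of the control wells' mean inhibition plus 3 SD, cut at about 5.5% in these data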;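 further: 0% = DMSO wells median and 100% = median of wells with control inhibitor compound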
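Dosing: 11.9 µM single point; system: parasite MetRS enzyme; technique: luminescence of leftover ATP; times: 15 min enzyme-compound preincubation, 2 h reaction, 10 min detection, 25 °C; replicates: each compound tested once; read-out basis: percent inhibition relative to median high and low control wells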
procasp3 activ – activators of human procaspase-3 D3A mutant, primary screen, biochemical, absorbance, PC-3 D3A mutant, single concentration; hit rate 0.11% among 330,000; recombinant procaspase-3 D3A, Ac-DEVD-pNA absorbance 405 nm; activation, % at 8.5 µM; Caspase-3 (Homo sapiens), P42574; AID 463141, 2010;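 active means activation above the mean of all tested compounds plus 3 SD, cut at about 21% in these data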;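 further: 0% = DMSO alone and 100% = DMSO wells spiked with extra 5 µM PC-3 D3A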
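Assay system: Procaspase-3 D3A mutant, all three cleavage aspartates alanine. Buffer or medium: Zinc-free HEPES saline buffer with Triton X-100. Times: 1 h compound preincubation, 2 h substrate hydrolysis at 25 °C. Measured by: 405 nm absorbance of p-nitroaniline, reads at 0 and 120 min. Read-out basis: percent activation relative to control range. Replicates: singlicate.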
MsrA act – bovine MsrA enzyme activators, primary screen, biochemical, absorbance, HTS; activation, % at 10.6 µM; Methionine sulfoxide reductase A (Bos taurus); hit rate 0.3% among 360,000; purified bovine MsrA, absorbance read-out; AID 602163, 2012; in the data active means activation above about 7.5%;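 further: 0% = vehicle and 100% = reference activator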
MsrA inhibitor – bovine MsrA enzyme inhibitors, primary screen, biochemical, absorbance, HTS | Methionine sulfoxide reductase A (Bos taurus) | purified bovine MsrA, absorbance read-out | inhibition, % at 15.5 µM | hit rate 0.75% among 360,000; in the data active means inhibition above about 4.5%;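 further: 0% = vehicle wells with enzyme and 100% = reference inhibitor wells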
procasp7 counter – procaspase-7 activators, primary screen, counter-screen for procaspase-3 activator project, biochemical, absorbance, HTS, human | Caspase-7 (Homo sapiens), P55210 | recombinant procaspase-7, Ac-DEVD-pNA absorbance 405 nm; D23A/D198A/D206A triple mutant, cannot self-cleave; scale: DMSO 0, 5 µM enzyme 100 | activation, % at 8.5 µM | hit rate 0.093% among 330,000;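 active means percent activation above the screen-wide mean plus 3 SD, cut at about 25% in these data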
Target sequence (P55210 whole entry D23A/D198A/D206A): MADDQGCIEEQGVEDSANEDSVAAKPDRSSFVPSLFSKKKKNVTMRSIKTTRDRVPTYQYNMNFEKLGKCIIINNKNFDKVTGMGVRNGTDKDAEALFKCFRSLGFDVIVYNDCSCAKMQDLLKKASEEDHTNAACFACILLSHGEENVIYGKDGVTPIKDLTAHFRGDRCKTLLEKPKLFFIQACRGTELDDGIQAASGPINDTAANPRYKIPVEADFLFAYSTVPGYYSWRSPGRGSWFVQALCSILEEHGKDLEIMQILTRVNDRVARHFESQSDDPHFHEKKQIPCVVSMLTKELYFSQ
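Replicates: singlicate. Assay system: Procaspase-7 triple mutant (PC-7 D3A). Signal: 405 nm absorbance of p-nitroaniline. Times: 1 h preincubation, 2 h reaction. Buffer or medium: Zinc-free HEPES pH 7.4 with 300 mM NaCl, 0.01% Triton X-100. Also added: DEVD-pNA substrate. Benchmarks: DMSO wells as 0%, DMSO with 5 µM added PC-7 as 100%.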
Tb MetRS conf – T. brucei MetRS inhibitors, confirmation, biochemical, luminescence. inhibition, % at 11.9 µM. T. brucei MetRS enzyme, luminescence (ATP depletion). shares compounds with Tb MetRS inh. hit rate 93% among 1,400; in the data active means inhibition above about 7%
Jurkat tox – Jurkat T cell cytotoxicity, cytotoxicity control for T. brucei MetRS inhibitor project, luminescence, high throughput; shares compounds with Tb MetRS inh; Jurkat cells viability, ATP luminescence; inhibition, % at 8.3 µM; hit rate 12% among 1,400; AID 624413, 2012; in the data active means inhibition above about 15%;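 further: 0% = vehicle and 100% = reference inhibitor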
Tb MetRS inh FP – T. brucei MetRS inhibitors, orthogonal assay for T. brucei MetRS inhibitor project, biochemical, fluorescence polarization; purified T. brucei MetRS; inhibition, % at 11.9 µM; AID 651607, 2012; shares compounds with Tb MetRS inh; hit rate 44% among 1,400; in the data active means inhibition above about 17%;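 further: 0% = vehicle wells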
The depositor's hits bear a star; . = no result given. Rows were chosen to be rich in hits. Some 1.5% of all compounds tested hit in one or more screens of this group.

SMILES	Tb MetRS inh	procasp3 activ	MsrA act	MsrA inhibitor	procasp7 counter	Tb MetRS conf	Jurkat tox	Tb MetRS inh FP
COc1cccc(CC(=O)Nc2nc3ccccc3[nH]2)c1	6.0*	4.8	-11.1	-0.1	-12.8	13.7*	-0.5	6.9
CCn1c(COc2ccc(Cl)cc2)nnc1SCc1nc2ccccc2[nH]1	53.7*	1.7	-1.0	-0.8	2.0	58.4*	12.5	36.0*
c1ccc2c3c([nH]c2c1)-c1[nH]ncc1CC3	16.1*	2.2	-3.2	-1.1	1.2	19.3*	2.5	22.0*
COc1ccc(S(=O)(=O)NNC(=O)c2cc3cc4ccccc4nc3s2)cc1	5.8*	2.0	-6.8	1.5	4.7	14.1*	-3.3	14.3
O=C(NC(=S)Nc1ccccc1N1CCCC1)c1ccco1	-0.2	-15.6	-3.0	-0.1	-22.8	.	.	.
O=C(C(=O)N1CCCC1)c1c[nH]c2ccccc12	0.6	4.8	2.6	1.3	7.1	.	.	.
NC(=O)c1ncn([C@@H]2O[C@H](C(=O)N[C@H](Cc3c[nH]c4ccccc34)C(=O)N3CCN(C(=O)N4CCOCC4)CC3)[C@@H](O)[C@H]2O)n1	.	.	.	1.2	.	.	.	.
Cn1c(SCC(=O)Nc2ccc3cn[nH]c3c2)nnc1-c1cnccn1	7.8*	-0.3	-0.3	0.7	-3.8	14.2*	-4.2	9.0
COc1ccc(N2C(=O)c3ccccc3NC(=O)C2C(=O)NCCc2ccccc2F)cc1 (centres undefined)	-0.1	.	.	-0.6	.	.	.	.
COc1cccc(NC(=O)CN(C)CC(=O)Nc2ccc(Br)cc2)c1	11.3*	3.8	-1.3	-0.6	5.2	19.7*	2.8	22.6*
O=C1[C@@H]2Cc3c([nH]c4ccccc34)C(c3cccc([N+](=O)[O-])c3)N2C(=O)CN1C1CCN(Cc2ccccc2)CC1 (some centres undefined)	91.3*	-0.2	-2.0	0.5	5.9	94.2*	0.4	74.3*
COC(=O)Cc1nnn2c1[C@H](C)[C@H](c1cccc(OC)c1OC)OCC2	.	.	.	-0.1	.	.	.	.
Nc1[nH]c(C(=O)c2ccccc2)c(-c2ccc(Cl)cc2)c1C(=O)c1c[nH]c2ccccc12	.	.	.	0.9	.	.	.	.
Nc1cc(=O)[nH]c(SCC(=O)Nc2cc(Cl)cc(Cl)c2)n1	28.8*	0.3	-8.0	-0.7	5.9	48.8*	0.8	27.9*
Fc1ccc2[nH]c3c(N4CCc5ccccc5C4)ncnc3c2c1	57.9*	4.5	-2.5	0.6	0.9	13.5*	49.7*	13.2
O=C(C1=C[C@@H](c2ccc(Br)cc2)C[C@@H](OCCCCO)O1)N1CCN(Cc2ccc3c(c2)OCO3)CC1	9.0*	3.5	-0.9	2.6	6.6	30.6*	5.0	8.7
NC(=S)N=Nc1c(O)n(CCCl)c2ccc(Cl)cc12	-0.3	6.5	-3.5	1.9	1.4	.	.	.
OC(c1ccc(Cl)c(F)c1)c1ncc(-c2ccc(Oc3ccccc3)cc2)[nH]1 (centres undefined)	0.0	.	-2.5	1.6	.	.	.	.
CSCC[C@H](NC(=O)COc1ccc(Cl)cc1Cl)c1nc2ccccc2[nH]1	11.8*	-1.0	-2.3	-0.7	-6.7	24.1*	5.2	10.6
CCc1ccc(NC(=O)CSc2nc3ncc(Br)cc3[nH]2)cc1	0.0	-0.5	-3.2	-1.2	3.9	.	.	.
CCOC(=O)C(CNc1ccc(OCc2ccccc2)cc1)NC(=O)c1ccccc1 (centres undefined)	.	.	.	0.1	.	.	.	.
Cc1ccccc1C(=O)N[C@H](C(=O)N1CCC[C@H]1C(=O)NCCc1ccccc1Cl)c1ccccc1	.	.	.	0.2	.	.	.	.
NC(=O)c1ccsc1NC(=O)COC(=O)/C=C/c1ccccc1	0.0	-5.6	-2.9	1.2	1.7	.	.	.
